Laboratory results reported in ChEMBL document CHEMBL1681766, “Structure and property based design of factor Xa inhibitors: pyrrolidin-2-ones with aminoindane and phenylpyrrolidine P4 motifs” (Bioorg Med Chem Lett, 2011).

How the values were obtained:
Type in all cases: ADME, organism-based
[1] = Plasma clearance in iv/po dosed Sprague-Dawley rat
Method in brief: (§1)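 Male Sprague-Dawley rats dosed by intravenous and by oral routes. Pharmacokinetic parameters are derived from these studies.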

[2] = Oral bioavailability in Sprague-Dawley rat; settings: in vivo; method in brief: as §1
[3] = Half life in iv/po dosed Sprague-Dawley rat; settings: in vivo; method in brief: as §1
[4] = Volume of distribution at steady state in iv/po dosed Sprague-Dawley rat; settings: in vivo, read-out: Vdss; method in brief: as §1

clearance [1]	bioavailability [2]	half-life [3]	Vd [4]	SMILES
2.6 mL/min/kg	25%	10.2 h	1.9 L/kg	O=C1[C@@H](NS(=O)(=O)c2ccc3cc(Cl)ccc3c2)CCN1c1ccc([C@H]2CCCN2)cc1F
2.8 mL/min/kg	52%	3.4 h	0.7 L/kg	O=C1[C@@H](NS(=O)(=O)/C=C/c2ccc(Cl)s2)CCN1c1ccc(C2CCCN2)cc1F (mixture of isomers)
9.5 mL/min/kg	57%	1.7 h	1.1 L/kg	CN(C)C1CCc2cc(N3CC[C@H](NS(=O)(=O)/C=C/c4ccc(Cl)s4)C3=O)ccc21 (mixture of isomers)
2.2 mL/min/kg	–	5.4 h	0.9 L/kg	CNC1CCc2cc(N3CC[C@H](NS(=O)(=O)/C=C/c4ccc(Cl)s4)C3=O)ccc21 (mixture of isomers)
6 mL/min/kg	61%	4.4 h	2 L/kg	CN(C)[C@H]1CCc2cc(N3CC[C@H](NS(=O)(=O)c4ccc5cc(Cl)ccc5c4)C3=O)ccc21
1.3 mL/min/kg	< 1%	11 h	0.8 L/kg	O=C1[C@@H](NS(=O)(=O)c2ccc3c(Cl)c[nH]c3c2)CCN1c1ccc(C2CCCN2)cc1F (mixture of isomers)
7.6 mL/min/kg	27%	3.4 h	1.7 L/kg	CN(C)[C@@H]1CCc2cc(N3CC[C@H](NS(=O)(=O)c4ccc5cc(Cl)ccc5c4)C3=O)ccc21

More lines, now with the values behind:

SMILES	clearance [1]	bioavailability [2]	half-life [3]	Vd [4]
O=C1[C@@H](NS(=O)(=O)c2ccc3cc(Cl)ccc3c2)CCN1c1ccc([C@@H]2CCCN2)cc1F	2.8 mL/min/kg	38%	7.5 h	1.7 L/kg
CNC1CCc2cc(N3CC[C@H](NS(=O)(=O)c4ccc5cc(Cl)ccc5c4)C3=O)ccc21 (mixture of isomers)	2.5 mL/min/kg	25%	12.4 h	2.4 L/kg
CN[C@@H](C)c1ccc(N2CC[C@H](NS(=O)(=O)c3ccc4cc(Cl)ccc4c3)C2=O)c(F)c1	–	> 10%	–	–
O=C1[C@@H](NS(=O)(=O)c2ccc3cc(Cl)ccc3c2)CCN1c1ccc(C2CCCN2)cc1F (mixture of isomers)	2.7 mL/min/kg	24%	9 h	1.9 L/kg
CN1CCCC1c1ccc(N2CC[C@H](NS(=O)(=O)/C=C/c3ccc(Cl)s3)C2=O)c(F)c1 (mixture of isomers)	11 mL/min/kg	41%	1.4 h	0.8 L/kg
